Results as given in ChEMBL document CHEMBL1137225, “Synthesis of analogues of Congo red and evaluation of their anti-prion activity” (2004).
pEC50: −log10 of the molar value.

Columns and labels:
Assay type in all cases: functional
[1] = biological target: Major prion protein (Mus musculus) (UniProt P04925); assay: Inhibition of PrPC polymerization by PrP-res at 100 uM; parameters: scale not given: the % may be the effect or the level left
Method in brief: (§1)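 Substrate recombinant mouse PrP refolded without metal ions (50 μg), preincubated with compound (100 μM) in 500 μL H2O pH 6.5 for 30 min; seeded with aged Mn2+-refolded mouse PrP (10 μg). Turbidity read at 325 nm (5-mm cuvette) immediately and after 5 min; absorbance increase expressed as percentage of DMSO control.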

[2] = biological target: Major prion protein (Mus musculus) (UniProt P04925); assay: Inhibition of PrP-res formation in SMB (Scrapie mouse brain) cells at 10 uM
Method in brief: (§2)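 Persistently scrapie-infected mouse SMB cells in 199 medium with 10% FCS, 5% newborn calf serum, 37 °C, 5% CO2; plated at 50% confluency, attached 24 h, then given fresh medium with compound diluted from 10 mM DMSO stock for 4 days. Lysates digested with proteinase K (80 μg/mL, 1 h, 37 °C); PrP-res detected by DR1 western blot, ECL, densitometry.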

SMB = assay: (§3) Compound was tested for the inhibition of PrP-res formation in SMB cells at 50 uM; conditions: Mus musculus; method in brief: as §2
[3] = Effective dose required for the inhibition of PrP-res formation in SMB cells; conditions: Mus musculus, read-out: ED50 (the source's name); method in brief: as §2
[4] = as §3; conditions: Mus musculus; method in brief: as §2
[5] = Compound was tested for the inhibition of PrP-res formation in SMB cells at 2 uM; conditions: Mus musculus; method in brief: as §2
[6] = Compound was tested for the ability to inhibit the polymerization of PrPC by PrP-res at 100 uM; value ranges from 17-50 %; parameters: scale not given: the % may be the effect or the level left; method in brief: as §1
[7] = Effective dose required for the inhibition of PrP-res formation in SMB cells; value ranges from 25-50 nM; conditions: Mus musculus, read-out: ED50 (the source's name); method in brief: as §2

Sequence of Major prion protein (Mus musculus) (P04925 whole entry): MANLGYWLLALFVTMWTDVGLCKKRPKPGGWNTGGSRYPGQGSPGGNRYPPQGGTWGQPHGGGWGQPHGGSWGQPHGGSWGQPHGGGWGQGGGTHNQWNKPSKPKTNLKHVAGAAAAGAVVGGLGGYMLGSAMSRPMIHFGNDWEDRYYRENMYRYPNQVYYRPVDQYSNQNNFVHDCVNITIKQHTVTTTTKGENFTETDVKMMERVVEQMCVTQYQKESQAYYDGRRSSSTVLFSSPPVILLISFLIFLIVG

Row | SMILES | Control [1] | inhibition [2] | also measured
1 | O=C(O)c1cc(NC(=O)c2ccc(C(=O)Nc3cc(C(=O)O)cc(C(=O)O)c3)cc2)cc(C(=O)O)c1 | 1% | Negative | 
2 | O=C(O)c1ccc(NS(=O)(=O)c2ccc(-c3ccc(S(=O)(=O)Nc4ccc(C(=O)O)cc4O)cc3)cc2)c(O)c1 | 12% | Negative | inhibition (SMB): Negative
3 | COC(=O)c1ccc(NCc2ccc(CNc3ccc(C(=O)OC)cc3O)cc2)c(O)c1 | 166% | Positive | pEC50 [3]: 7.12
4 | COC(=O)c1ccc(NC(=O)c2ccc(-c3ccc(C(=O)Nc4ccc(C(=O)OC)c(OC)c4)cc3)cc2)cc1OC | 70% | Positive | pEC50 [3]: 6.60
5 | COC(=O)c1ccc(/N=C/c2ccc(-c3ccc(/C=N/c4ccc(C(=O)OC)cc4O)cc3)cc2)c(O)c1 | 49% | Negative | inhibition at 50 µM [4]: 53%
6 | COC(=O)c1cc(/N=C/c2ccc(/C=N/c3ccc(O)c(C(=O)OC)c3)cc2)ccc1O |  | Negative | 
7 | O=[N+]([O-])c1ccc(/N=C/c2ccc(/C=N/c3ccc([N+](=O)[O-])cc3O)cc2)c(O)c1 | 109% | Negative | 
8 | CCOC(=O)c1ccc(/N=C/c2ccc(/C=N/c3ccc(C(=O)OCC)c(O)c3)cc2)cc1O | 92% | Negative | 
9 | COC(=O)c1ccc(/N=C/c2ccc(/C=N/c3ccc(C(=O)OC)cc3O)cc2)c(O)c1 | 140% | Negative | inhibition (SMB): Negative
10 | O=C(Nc1ccc([N+](=O)[O-])cc1O)c1ccc(C(=O)Nc2ccc([N+](=O)[O-])cc2O)cc1 | 15% | Negative | 
11 | COC(=O)c1cc(NC(=O)c2ccc(C(=O)Nc3cc(C(=O)OC)cc(C(=O)OC)c3)cc2)cc(C(=O)OC)c1 | 147% | Positive | pEC50 [3]: 6.60
12 | N#Cc1ccc(NC(=O)c2ccc(C(=O)Nc3ccc(C#N)cc3)cc2)cc1 | 68% | Negative | 
13 | COC(=O)c1cc(NC(=O)c2ccc(-c3ccc(C(=O)Nc4ccc(O)c(C(=O)OC)c4)cc3)cc2)ccc1O | 249% | Positive | pEC50 [3]: 5.30
14 | C(=N\c1ccccc1)/c1ccc(/C=N/c2ccccc2)cc1 |  | Negative | 
15 | Oc1ccc(/C=C/c2ccc(/C=C/c3ccc(O)cc3)cc2)cc1 |  |  | inhibition at 2 µM [5]: 5%
16 | O=C(O)c1ccc(C/N=C/c2ccc(/C=N/Cc3ccc(C(=O)O)cc3)cc2)cc1 | 117% | Negative | 
17 | Cc1ccc(/N=C/c2ccc(/C=N/c3ccc(C)cc3O)cc2)c(O)c1 | 230% | Negative | 
18 | Oc1ccc(/N=C/c2ccc(/C=N/c3ccc(O)cc3)cc2)cc1 | 240% | Negative | 
19 | N#Cc1ccc(NC(=O)c2ccc(-c3ccc(C(=O)Nc4ccc(C#N)cc4)cc3)cc2)cc1 | 196% | Negative | 
20 | Oc1ccccc1/N=C/c1ccc(-c2ccc(/C=N/c3ccccc3O)cc2)cc1 | 281% | Negative | 
21 | COc1cc(NC(=O)c2ccc(-c3ccc(C(=O)Nc4ccc(C(=O)O)c(OC)c4)cc3)cc2)ccc1C(=O)O | 472% | Negative | 
22 | COC(=O)c1ccc(NC(=O)c2ccc(-c3ccc(C(=O)Nc4ccc(C(=O)OC)cc4O)cc3)cc2)c(O)c1 |  | Positive | Control [6]: 50%; pEC50 [7]: 7.30
23 | COC(=O)c1ccc(NS(=O)(=O)c2ccc(-c3ccc(S(=O)(=O)Nc4ccc(C(=O)OC)cc4O)cc3)cc2)c(O)c1 | 30% | Negative | inhibition at 50 µM [4]: 77%
24 | C(=N\c1ccccc1)/c1ccc(-c2ccc(/C=N/c3ccccc3)cc2)cc1 | 315% | Negative | 
25 | O=C(O)c1ccc(/N=C/c2ccc(/C=N/c3ccc(C(=O)O)cc3)cc2)cc1 | 12% | Negative | 
26 | COC(=O)c1ccc(NC(=O)c2ccc(-c3ccc(C(=O)Nc4ccc(C(=O)OC)c(O)c4)cc3)cc2)cc1O | NR | Negative | 
27 | COC(=O)c1ccc(OC)c(NCc2ccc(CNc3cc(C(=O)OC)ccc3OC)cc2)c1 | 20% | Positive | pEC50 [3]: 6.60

Row | SMILES | Control [1] | inhibition [2] | also measured
28 | O=C(Nc1ccccc1O)c1ccc(-c2ccc(C(=O)Nc3ccccc3O)cc2)cc1 | 430% | Negative | 
29 | O=C(Nc1ccccc1)c1ccc(-c2ccc(C(=O)Nc3ccccc3)cc2)cc1 | 171% | Negative | 
30 | COC(=O)c1ccc(OC)c(/N=C/c2ccc(/C=N/c3cc(C(=O)OC)ccc3OC)cc2)c1 | 47% | Negative | inhibition (SMB): Negative
31 | COC(=O)c1ccc(NC(=O)c2ccc(C(=O)Nc3ccc(C(=O)OC)cc3)cc2)cc1 | 100% | Negative | 
32 | Oc1ccccc1/N=C/c1ccc(/C=N/c2ccccc2O)cc1 | 85% | Negative | 
33 | COC(=O)c1ccc(OC)c(NS(=O)(=O)c2ccc(-c3ccc(S(=O)(=O)Nc4cc(C(=O)OC)ccc4OC)cc3)cc2)c1 | 77% | Negative | inhibition (SMB): Negative
34 | O=C(Oc1ccccc1)c1ccc(/N=C/c2ccc(/C=N/c3ccc(C(=O)Oc4ccccc4)c(O)c3)cc2)cc1O | 113% | Negative | inhibition (SMB): Negative
35 | CCOC(=O)c1cc(/N=C/c2ccc(/C=N/c3ccc(O)c(C(=O)OCC)c3)cc2)ccc1O | 60% | Negative | 
36 | O=C(Nc1ccccc1)c1ccc(C(=O)Nc2ccccc2)cc1 | 54% | Negative | 
37 | N#Cc1ccc(/N=C/c2ccc(/C=N/c3ccc(C#N)cc3)cc2)cc1 | 81% | Positive | pEC50 [3]: 6.30
38 | O=C(O)c1cc(NS(=O)(=O)c2ccc(-c3ccc(S(=O)(=O)Nc4cc(C(=O)O)cc(C(=O)O)c4)cc3)cc2)cc(C(=O)O)c1 | 2% | Negative | inhibition (SMB): Negative
39 | O=C(O)c1ccc(NCc2ccc(CNc3ccc(C(=O)O)cc3O)cc2)c(O)c1 | 79% | Negative | 
40 | O=C(O)c1ccc(/N=C/c2ccc(-c3ccc(/C=N/c4ccc(C(=O)O)cc4O)cc3)cc2)c(O)c1 | 62% | Positive | 
41 | O=C(Oc1ccccc1)c1ccc(NS(=O)(=O)c2ccc(-c3ccc(S(=O)(=O)Nc4ccc(C(=O)Oc5ccccc5)c(O)c4)cc3)cc2)cc1O | 90% | Negative | inhibition (SMB): Negative
42 | COC(=O)c1ccc(OC)c(/N=C/c2ccc(-c3ccc(/C=N/c4cc(C(=O)OC)ccc4OC)cc3)cc2)c1 |  | Negative | 
43 | Oc1ccc(/N=C/c2ccc(-c3ccc(/C=N/c4ccc(O)cc4)cc3)cc2)cc1 | 104% | Positive | pEC50 [3]: 6.60
44 | COC(=O)c1ccc(OC)c(NC(=O)c2ccc(C(=O)Nc3cc(C(=O)OC)ccc3OC)cc2)c1 | 70% | Negative | 
45 | O=C(O)c1ccc(/N=C/c2ccc(/C=N/c3ccc(C(=O)O)cc3O)cc2)c(O)c1 | 35% | Negative | inhibition (SMB): Negative
46 | O=C(O)c1cc(/N=C/c2ccc(/C=N/c3ccc(O)c(C(=O)O)c3)cc2)ccc1O | 53% | Negative | 
47 | COC(=O)c1ccc(/N=C/c2ccc(/C=N/c3ccc(C(=O)OC)c(O)c3)cc2)cc1O | 113% | Negative | 
48 | Oc1ccccc1NCc1ccc(CNc2ccccc2O)cc1 | 240% | Positive | pEC50 [3]: 5.60
49 | O=C(O)c1cc(/C=C/c2ccc(/C=C/c3ccc(O)c(C(=O)O)c3)cc2)ccc1O | 72% | Negative | inhibition at 50 µM [4]: 3%
50 | N#Cc1ccc(/N=C/c2ccc(/C=N/c3ccc(C#N)c4ccccc34)cc2)c2ccccc12 | 148% | Negative | 
51 | COC(=O)c1ccc(NC(=O)c2ccc(C(=O)Nc3ccc(C(=O)OC)cc3O)cc2)c(O)c1 | 62% | Positive | pEC50 [3]: 5.30
52 | COc1ccc(C(=O)O)cc1/N=C/c1ccc(/C=N/c2cc(C(=O)O)ccc2OC)cc1 | 11% | Negative | 
53 | O=C(Nc1ccc([N+](=O)[O-])cc1O)c1ccc(-c2ccc(C(=O)Nc3ccc([N+](=O)[O-])cc3O)cc2)cc1 | 160% | Negative | 
54 | COc1ccc(C(=O)O)cc1NS(=O)(=O)c1ccc(-c2ccc(S(=O)(=O)Nc3cc(C(=O)O)ccc3OC)cc2)cc1 | 62% | Negative | inhibition at 50 µM [4]: 33%
